Screening results as filed in PubChem BioAssay.
APP 5'UTR act: activators of APP 5'UTR luciferase reporter, primary screen, SH-SY5Y cells. 190,000 tested, 1% active. activation, % at 2 µM. SH-SY5Y APP 5'UTR luciferase reporter, luminescence; zero percent = DMSO vehicle wells;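 active = activation above a set limit, based on mean plus 3 SD of controls, cut at about 140% in these data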
STAT1 inh: STAT1 signaling inhibitors, primary screen, cell-based, HTS, luciferase reporter | NIH 3T3 STAT1-luciferase reporter, IFN-gamma, luminescence | inhibition, % at 5.5 µM | 200,000 tested, 0.35% active;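 active = inhibition above a set limit, the mean inhibition across all tested compounds plus 3 SD, cut at about 34% in these data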
NF-kB expr up: activators of NF-kB expression in neurons, primary screen, cell-based, HTS; 190,000 tested, 1.6% active; human neuronal cells, NF-kB reporter expression; active compounds read high; fold change at 12.5 µM; in the data active = fold change above about 3.3
STAT3 activator: IL-6 driven STAT3 reporter potentiators, primary screen, U3A cells, luciferase, luminescence, MLSCN library; IL-6 STAT3-luciferase reporter; 100% = signal with IL-6 EC80 alone; activation (% of control), % at 5.6 µM; 190,000 tested, 0.91% active; AID 871, 2007;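 active = activation above the screen-wide mean of compound activation plus 3 SD, cut at about 130% in these data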
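Test system: Human STAT1-deficient U3A cells with stable STAT3-luciferase reporter | Also added: Interleukin-6, 33 ng/mL | Timing: Compound pre-incubation 1 h before IL-6, then 6 h stimulation at 37 °C | Technique: Luciferase reporter luminescence | Read-out: Percent of IL-6-only median luminescence | Benchmarks: IL-6-only wells as 100% reference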
STAT3 blocker: IL-6 driven STAT3 reporter inhibitors, primary screen, U3A cells, luciferase, luminescence, MLSCN library. 190,000 tested, 0.89% active. IL-6 STAT3-luciferase reporter; host cell line lacks STAT1. inhibition, % at 5.5 µM;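 active = inhibition above the mean inhibition across all screened compounds plus 3 SD, cut at about 44% in these data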
STAT1 activator: STAT1 signaling activators, primary screen, cell-based, HTS, luciferase reporter | activation (% of control), % at 5.5 µM | AID 932, 2007 | NIH 3T3 STAT1-luciferase reporter, IFN-gamma, luminescence; 100% = IFN-gamma alone, no compound | 200,000 tested, 2.6% active;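 active = activation above the screen-wide mean activation plus 3 SD, cut at about 130% in these data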
Each line names hits and unclear results; the compound was inactive in the other large screens. Hits are enriched below; roughly 4.9% of the tested compounds scored in any of these assays.

CCN1CCN(c2ccc(NC(=O)c3ccc4c(c3)[nH]c(=O)n4Cc3ccc(F)cc3)cc2)CC1	none
COc1cccc(-n2c(SCC(=O)N3CCCC3)nc3c([nH]c4ccccc43)c2=O)c1	STAT3 activator 142 (no result: NF-kB expr up)
O=C(CC(Nc1ccccc1)C(=O)O)c1ccccc1 (configuration not stated)	NF-kB expr up 3.3 (no result: APP 5'UTR act, STAT1 inh, STAT3 activator, STAT3 blocker, STAT1 activator)
CN(C)c1ccc(/C=N/NC(=O)C2CC2c2ccccc2)cc1 (configuration not stated)	none
O=C(/C(=C(\[O-])c1ccccc1)[n+]1ccc2ccccc2c1)c1ccc([N+](=O)[O-])cc1	none
CC1=NN(C(=O)c2cc(C)nn2C)C(O)(C(F)(F)F)C1 (configuration not stated)	none
CC(C)(C)c1ccc(Cn2nc(CC(=O)O)c3ccccc3c2=O)cc1	none
Cc1ccc2oc(-c3ccccc3)nc2c1	STAT1 activator 134.3
O=C(Nc1ccc(CN2CCOCC2)cc1)c1cccc(-c2cc3ccccc3oc2=O)c1	none
COc1ccc2nc(NC(=O)c3ccccc3-c3ccccc3C(=O)O)sc2c1	none
COc1cccc(NC(=O)c2csc3c2CCCC3)c1	STAT1 activator 145
N#C/C(=N\Nc1cccc(F)c1)C(=N)N1CCCCCC1	APP 5'UTR act 150, NF-kB expr up 5.2, STAT1 activator 145
Cc1ccc(-c2cc3cccc[n+]3cc2-c2ccc(C)cc2)cc1	STAT1 inh 36, STAT3 blocker 61
COCCN=c1scc(-c2ccco2)n1/N=C/c1ccc(O)c(O)c1O	none
CS(=O)(=O)N1N=C(c2cccs2)CC1c1ccco1 (configuration not stated)	none
Nc1nc(Nc2ccc(Cl)cc2Cl)nc(C(F)(F)F)n1	STAT1 activator 140.2
COc1ccc(-c2nnc(-c3cccs3)o2)cc1OC	STAT1 activator 150
Cc1cccc2c(=O)c(C(=O)NCc3cccs3)c[nH]c12	STAT1 activator 136 (no result: NF-kB expr up)
O=[N+]([O-])c1cnc2nc(-c3ccncc3)nn2c1O	none
Cc1ccc(NC(=O)C(OC(=O)c2ccccc2Cl)c2ccccc2)cc1Cl (configuration not stated)	none
CC(=O)c1ccc(NC(=S)N2CCCC(CO)C2)cc1 (configuration not stated)	none
CC1CCN(c2ccc(NC(=O)Cc3ccccc3)cc2)CC1	STAT1 activator 142
Cc1ccc(C(=O)/C=C\C(=O)c2ccc(C)cc2)cc1	none
C/C(=N\Nc1ccc(F)cc1F)c1cccs1	STAT1 activator 129
Cc1cc([N+](=O)[O-])ccc1NC(=O)C(C)N1CCN(c2ccccn2)CC1 (configuration not stated)	none
COc1ccc(NC(=O)Nc2ccc3nccnc3c2)cc1	STAT1 activator 130
CNc1nc(C)c(C(=O)OCc2ccccc2)s1	NF-kB expr up 4.95
COc1cc(C2Nc3ccccc3C(=O)N2c2ccccc2OC)ccc1O (configuration not stated)	none
CCN=C1NN=C(c2ccc(C)cc2)CS1	STAT3 blocker 66
Nc1[nH]n(-c2ccccc2)c(=O)c1N=Nc1ccccc1[N+](=O)[O-]	STAT1 activator 139
CC1=CC(C)(C)[N+](C)(C)c2ccccc21	none
Cc1cnc(NC(=O)c2ccc(OCC3CCCO3)cc2)s1 (configuration not stated)	STAT1 inh 51, NF-kB expr up 3.9, STAT3 blocker 78
CN1C(=O)CSc2ccc(NC(=O)Nc3ccccn3)cc21	STAT1 activator 142
Cc1ccc(C(=O)NC2CCN(S(=O)(=O)c3ccccc3)CC2)cc1	none
O=C(/C=C/c1ccccc1)Nc1ccc2c(c1)OCCO2	APP 5'UTR act 152, STAT1 inh 42, NF-kB expr up 3.5, STAT3 blocker 79
Cc1ccc(/C=N/NC(=O)c2ccccn2)o1	STAT1 activator 130.4
Cc1cc(C)n(-c2ccc(C(=O)OCC(=O)NCc3ccc(F)cc3)cc2)n1	none
O=[N+]([O-])c1nn(-c2ccc3c(c2)OCCO3)n(O)c1=Nc1ccc(Cl)cc1	none
O=C(/C=C\Nc1ccccc1Br)c1ccc2c(c1)OCO2	APP 5'UTR act 147.7, STAT1 inh 81.9, NF-kB expr up 5.96, STAT3 blocker 86.9
OCC1CCCN(C(=S)Nc2ccc(Oc3ccccc3)cc2)C1 (configuration not stated)	STAT1 activator 147
CNc1cnn(-c2ccc(C)cc2)c(=O)c1Sc1ccc(C)cc1	none
Brc1ccc(Nc2nc(-c3cccnc3)cs2)cc1	STAT3 activator 165, STAT1 activator 131
COc1ccc(C(=O)NC(=O)Nc2cc(C)ccn2)cc1	APP 5'UTR act 159.3, STAT1 inh 39.5, STAT3 blocker 96.8
CC1CCCCN1C(=O)c1cc2nc(-c3ccccc3)cc(-c3ccccc3)n2n1 (configuration not stated)	none
COC(c1ccccc1)c1nnc(CCC(=O)N(C)C(C2CC2)C2CC2)o1 (configuration not stated)	STAT1 activator 131.3
COc1ccc(C(=O)Nc2ccc(Cl)cc2C(=O)N2CCCC(C)C2)cc1OC (configuration not stated)	none
COc1ccc(-n2cnc3cc(NCc4cccs4)ccc32)cc1	STAT1 activator 131
CCCNC(=O)c1noc2c1CCc1ccccc1-2	none
Cc1ccc(-n2c(=O)c3ccccc3n(CC(=O)NCc3ccco3)c2=O)cc1	none
COc1ccc(OC)c(NC(=O)c2nc3ccccc3s2)c1	none
CCC(=O)Oc1ccc(C(=O)Nc2ccc3c(c2)OCO3)cc1	APP 5'UTR act 142, STAT1 activator 137
Oc1ccccc1CNc1ccc(OC(F)(F)F)cc1	none
O=C(OCCN1C(=O)c2cccc3c(N4CCOCC4)ccc(c23)C1=O)c1ccc(Cl)cc1Cl	none
c1cnc(N2CCN(Cc3c[nH]c4ccccc34)CC2)nc1	none
Cc1ccccc1NC(=O)Cc1nc(-c2ccc3ccccc3c2)cs1	none
Cc1cc2nc(-c3ccc(SCC(=O)Nc4ccc(S(=O)(=O)N5CCCC5)cc4)nc3)[nH]c2cc1C	APP 5'UTR act 152.7, STAT1 activator 140.4
CCc1nc2ccc(C(=O)O)cc2nc1CC	NF-kB expr up 6.07
Cc1sc(NC(=O)c2ccccc2F)c(CN2CCCCC2C)c1C (configuration not stated)	STAT1 activator 137
O=S(=O)(Nc1nc2c(s1)CCCC2)c1ccc(F)cc1	none
O=C(N/N=C/c1c[nH]c2ccccc12)c1ccn(Cc2ccc(Cl)cc2Cl)n1	STAT3 activator 135
c1ccc(CSc2ncn[nH]2)nc1	none
CC(=O)c1cccc(NC(=O)C2C3C=CC(C3=C(c3ccccc3)c3ccccc3)C2C(=O)O)c1 (configuration not stated)	none
N=C1C(=O)OCC1c1ccccc1NC(=O)CN1CCOCC1 (configuration not stated)	none
